# Measured values taken from ChEMBL document CHEMBL5032505, “Design, Synthesis, and Activity Evaluation of Stereoconfigured Tartarate Derivatives as Potential Anti-inflammatory Agents In Vitro and In Vivo” (J Med Chem, 2021).
# Calls of active or inactive are those of the source. The calls are words filed in the database; no cut-off is given here.
# Columns and labels:
# [1] = biological target: T1, Prostaglandin G/H synthase 1 (Ovis aries) (UniProt P05979)
# T1 sequence (whole entry): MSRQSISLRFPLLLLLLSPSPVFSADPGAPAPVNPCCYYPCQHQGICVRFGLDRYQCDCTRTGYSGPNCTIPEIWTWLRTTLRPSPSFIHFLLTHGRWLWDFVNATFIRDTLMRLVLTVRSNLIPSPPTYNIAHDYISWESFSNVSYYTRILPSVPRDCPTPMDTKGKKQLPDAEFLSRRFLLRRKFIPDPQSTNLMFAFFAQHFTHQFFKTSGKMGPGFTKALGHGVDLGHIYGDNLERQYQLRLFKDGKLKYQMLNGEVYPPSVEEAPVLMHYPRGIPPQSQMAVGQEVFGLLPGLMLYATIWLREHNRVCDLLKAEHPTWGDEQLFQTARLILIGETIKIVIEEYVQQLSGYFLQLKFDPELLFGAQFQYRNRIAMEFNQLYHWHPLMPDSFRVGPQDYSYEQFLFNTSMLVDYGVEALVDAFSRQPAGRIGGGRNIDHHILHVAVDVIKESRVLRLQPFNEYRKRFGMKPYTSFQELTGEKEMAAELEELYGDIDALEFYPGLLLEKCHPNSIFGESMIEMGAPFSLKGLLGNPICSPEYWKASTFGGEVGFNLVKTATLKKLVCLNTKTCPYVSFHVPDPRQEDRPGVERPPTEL
# Mus musculus [2] = test: Analgesic activity in Swiss albino mouse assessed as inhibition of acetic acid-induced writhing at 5 mg/kg, ip preincubated for 30 mins with substance P followed by compound addition for 30 mins prior to acetic acid challenge and measured after 30 mins; assay type: functional, organism-based; settings: time 60.0 min
# [3] = AUC (0 to t) in Swiss albino mouse at 10 mg/kg, ip measured upto 24 hrs by LC-MS analysis; assay type: ADME, organism-based; parameters: route intraperitoneal, dose 10 mg/kg, time <=24; settings: in vivo
# Method in brief: (§1)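 Swiss albino mice (25−35 g), either sex, 10 groups of three. 10 mg/kg suspended in 0.1% CMC, given i.p. Ketamine anaesthesia (50 mg/kg i.p.). Jugular vein blood taken at 30, 45, 60 min and 2, 3, 4, 6, 8, 11, 24 h into heparinised tubes, triplicate samples per time point.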
# [4] = biological target: T2, Prostaglandin G/H synthase 2 (Homo sapiens) (UniProt P35354)
# T2 sequence (whole entry): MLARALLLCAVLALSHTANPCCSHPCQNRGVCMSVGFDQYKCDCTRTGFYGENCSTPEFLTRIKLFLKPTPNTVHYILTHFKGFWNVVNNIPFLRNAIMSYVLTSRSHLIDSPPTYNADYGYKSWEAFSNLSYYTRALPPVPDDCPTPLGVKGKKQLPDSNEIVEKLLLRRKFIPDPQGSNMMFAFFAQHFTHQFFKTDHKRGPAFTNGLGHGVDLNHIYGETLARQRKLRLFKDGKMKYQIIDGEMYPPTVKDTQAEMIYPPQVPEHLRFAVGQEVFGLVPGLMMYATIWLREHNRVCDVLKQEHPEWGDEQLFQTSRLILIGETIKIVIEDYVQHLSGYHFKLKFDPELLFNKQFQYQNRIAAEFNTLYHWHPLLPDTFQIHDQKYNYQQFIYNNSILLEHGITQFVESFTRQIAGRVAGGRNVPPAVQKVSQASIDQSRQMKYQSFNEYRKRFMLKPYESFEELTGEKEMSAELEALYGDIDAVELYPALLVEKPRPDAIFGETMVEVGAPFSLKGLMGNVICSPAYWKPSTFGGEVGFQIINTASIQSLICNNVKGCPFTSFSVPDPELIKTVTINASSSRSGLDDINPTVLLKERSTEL
# [5] = Tmax in Swiss albino mouse at 10 mg/kg, ip measured upto 24 hrs by LC-MS analysis; assay type: ADME, organism-based; settings: in vivo
# Method in brief: as §1
# Mus musculus [6] = test: Antiinflammatory activity against Swiss albino mouse assessed as reduction in carragenan-induced paw edema at 5 mg/kg treated 30 mins prior to carrageenan challenge and measured upto 360 mins relative to control; assay type: functional; parameters: scale not given: the % may be the effect or the level left; settings: time 390 min, 6.5 h
# Method in brief: (§2)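 100 μL freshly prepared 1% carrageenan injected into the subplantar hind paw, with indomethacin (10 mg/kg) or test compound given 30 min before. Dose–response arm used 0.5, 2.5, 5, 10, 20 mg/kg. Six animals per group. Paw thickness (mm) read at 15, 30, 60, 120, 180, 240, 300, 360 min. Result expressed as % decrease versus control.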
# Mus musculus [7] = test: Sedative activity in Swiss albino mouse at 300 mg/kg, po after 2 hrs; assay type: ADME, organism-based; settings: in vivo
# Method in brief: (§3)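 Acute oral toxicity in Swiss albino mice fasted 4 h, three per group, vehicle control group alongside. Single 300 mg/kg oral dose, continuous observation for 4 h, then periodic checks over 14 days.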
# Mus musculus [8] = test: Antiinflammatory activity against Swiss albino mouse assessed as reduction in carragenan-induced paw edema at 2.5 mg/kg treated 30 mins prior to carrageenan challenge and measured upto 360 mins relative to control; assay type: functional; parameters: scale not given: the % may be the effect or the level left; settings: time 390 min, 6.5 h
# Method in brief: as §2
# [9] = biological target: T1, Prostaglandin G/H synthase 1 (Ovis aries); test: Binding affinity to ovine COX-1 assessed as change in entropy by isothermal titration calorimetry
# Method in brief: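 ITC at 25 °C in 0.1 M Tris buffer. Ligand at 100 μM in DMSO:Tris (1:9) titrated from a syringe stirred at 500 rpm into enzyme in the sample cell, 120 s spacing. 40 × 1 μL injections, except COX-1 at 20 × 2 μL. Buffer-only control titrations were subtracted.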
# Albumin [10] = biological target: T3, Albumin (Homo sapiens, UniProt P02768); test: Binding affinity to HSA assessed as change in enthalpy by isothermal titration calorimetry
# T3 sequence (P02768 whole entry): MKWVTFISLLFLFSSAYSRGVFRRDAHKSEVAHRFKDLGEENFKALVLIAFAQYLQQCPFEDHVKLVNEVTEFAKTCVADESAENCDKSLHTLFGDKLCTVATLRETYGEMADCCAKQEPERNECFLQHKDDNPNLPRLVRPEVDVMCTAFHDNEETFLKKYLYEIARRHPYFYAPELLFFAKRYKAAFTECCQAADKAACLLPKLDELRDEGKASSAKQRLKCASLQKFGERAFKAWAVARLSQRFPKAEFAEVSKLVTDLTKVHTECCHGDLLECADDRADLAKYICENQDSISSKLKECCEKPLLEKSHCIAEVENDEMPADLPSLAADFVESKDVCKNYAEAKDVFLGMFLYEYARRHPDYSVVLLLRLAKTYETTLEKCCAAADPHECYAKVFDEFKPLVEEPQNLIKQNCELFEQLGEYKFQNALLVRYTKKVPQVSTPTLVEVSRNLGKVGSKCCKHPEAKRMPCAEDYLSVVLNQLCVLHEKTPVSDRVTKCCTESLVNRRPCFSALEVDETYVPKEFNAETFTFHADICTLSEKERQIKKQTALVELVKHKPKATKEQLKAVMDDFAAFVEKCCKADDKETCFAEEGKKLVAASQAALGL
# Albumin [11] = biological target: T3, Albumin; test: Binding affinity to HSA assessed as change in entropy by isothermal titration calorimetry
# Method in brief: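 Isothermal titration calorimetry at 25 °C. Ligand at 100 μM in DMSO:0.1 M Tris buffer (1:9), loaded in the syringe and stirred at 500 rpm. HSA (0.05 g per mL Tris buffer) placed in the sample cell. Forty 1 μL injections at 120 s intervals. Heats corrected with control titrations: ligand into buffer, and buffer into protein. Binding parameters fitted with a single-site model (Q = nΘMtΔHVo).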
# Mus musculus [12] = test: Sedative activity in Swiss albino mouse at 300 mg/kg, po after 1 hr; assay type: ADME, organism-based; settings: in vivo
# Method in brief: as §3
# [13] = biological target: T4, Prostaglandin G/H synthase 1 (Ovis aries, UniProt P05979); test: Inhibition of ovine COX-1 using arachidonic acid as substrate preincubated for 10 mins followed by substrate addition and measured after 2 mins by EIA
# T4 sequence (P05979 whole entry): T1 sequence (whole entry)
# Method in brief: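 COX-1 EIA run at 10⁻⁴–10⁻⁸ M in triplicate. Enzyme with heme in reaction buffer plus inhibitor, incubated 10 min at 37 °C. Boiled (3 min) enzyme served as background. Prostaglandin output quantified to give IC50.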
# [14] = Inhibition of soybean LOX using arachidonic acid as substrate incubated for 5 mins; parameters: species or system Glycine max
# Method in brief: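 Soybean lipoxygenase in assay buffer, compounds at 10⁻⁴–10⁻⁸ M from DMSO stocks, triplicate. Reaction started with arachidonic acid and shaken 5 min. Chromogen added, shaken 5 min more, absorbance read at 490 nm. Blanks were buffer + AA. % inhibition computed with chromogen extinction coefficient 9.47 mM⁻¹.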
smiles,measurement,setting,value
O=C(O)Cn1nncc1CO[C@@H](C(=O)O)[C@@H](OCc1cnnn1CC(=O)O)C(=O)O,deltaG,[1],-5.02 kcal/mol
same,Activity,Mus musculus [2],inactive
same,AUC(0-t) at 24 h,[3],241 µg·h/mL
same,TdeltaS,[4],-2.57 kcal/mol
same,Tmax,[5],1 h
same,deltaG,Glycine max,-7 kcal/mol
same,Activity,Mus musculus [6],32.6%
same,Activity,Mus musculus [7],Non-Toxic
same,Activity,Mus musculus [8],5.4%
same,TdeltaS,[9],-595 kcal/mol
same,deltaH,Albumin [10],-264 kcal/mol
same,TdeltaS,Albumin [11],-258 kcal/mol
same,Activity,Mus musculus [12],Toxic
same,IC50,[13],300 nM
same,IC50,[14],7 nM
